Consider 8 compounds from ChEMBL document CHEMBL1255525, “Fluorinated 2'-hydroxychalcones as garcinol analogs with enhanced antioxidant and anticancer activities” (Bioorg Med Chem Lett, 2010).

Data set [1] in a line: Antioxidant activity against superoxide dismutase like activity after 15 mins by NBT spectrometric assay. The class given is functional. An outline of the steps:
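Superoxide-scavenging (SOD-like) activity by NBT method, run in triplicate. Mix of 2.1 ml 0.2 M Tris buffer and 1 ml NBT with test solution, held on ice 15 min. KO₂ (1.5 ml) then added with stirring. Absorbance at 560 nm read every 30 s over 5 min. Ascorbic acid as standard.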

The test system of a further data set is BXPC-3. Kind of data set: Cytotoxicity against human BxPC3 cells expressing COX2 after 24 hrs by MTT assay. To be noted: BXPC-3, 24 h. The class given is functional, cell-based. An outline of the steps:
(§1)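 Cells grown at 37 °C, 5% CO₂, with penicillin (50 U/ml), streptomycin and 10% fetal calf serum; lines STR-authenticated. 3 × 10³ cells seeded per well. Compounds in DMSO added 24 h after seeding. Eight replicate wells per treatment; experiments repeated at least three times. End-point: MTT 0.5 mg/ml, 2 h at 37 °C, then DMSO 30 min at room temperature; absorbance read.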
In general terms: Tetrazolium dyes change colour on reduction, which living cells bring about.

In a further data set the test system is BT-20. Kind of data set: Cytotoxicity against human estrogen receptor-deficient BT20 cells after 24 hrs by MTT assay. The class given is functional, cell-based. To be noted: BT-20, 24 h. The essentials: as §1
A short description of data set [2]: Lipophilicity, log P of the compound. Particulars: octanol/water. The class given is physicochemical.

pIC50: −log10 of the molar value.

As a reminder, the pIC50 is the IC50 on a negative log10 scale, so that one unit is a factor of ten. A low value points to a large IC50. Broadly, the logP is the decadic logarithm of the partition coefficient of the neutral form, usually between octanol and water. A higher logP goes with a more lipophilic compound. `O=C(/C=C/c1ccc(F)c(F)c1)c1ccccc1O`: the pIC50 in data set [1] was 5.25; in the data set with BXPC-3 it was 4.57; in the data set with BT-20, 4.48. In addition, the logP in data set [2] amounted to 3.51.
The like results for `O=C(/C=C/c1ccc(O)cc1O)c1ccccc1O` were, in that order, 5.22, 4.16, 4.28 and 2.42.
Regarding `O=C(/C=C/c1ccc(F)cc1F)c1ccccc1O`, the pIC50 was 5.28 in data set [1], 4.73 with BXPC-3 and 4.58 in the data set with BT-20. In data set [2], the logP was 3.51.
For `O=C(/C=C/c1ccc(O)c(O)c1O)c1ccccc1O`, the pIC50 in data set [1] is 4.86; in the data set with BXPC-3, 3.67; with BT-20, 4.21. The logP in data set [2] came out at 2.03.
Regarding `O=C(/C=C/c1ccc(F)c(F)c1F)c1ccccc1O`, the pIC50 in data set [1] was 5.14; in the data set with BXPC-3, 4.46; in the data set on BT-20 it was 4.25. The compound further had a logP in data set [2] of 3.67.
In the same order, the values of `O=C(/C=C/c1ccc(O)c(O)c1)c1ccccc1O` are 5.03, 4.11, 4.19 and 2.42.
`O=C1O[C@H]([C@@H](O)CO)C(O)=C1O` [ASCORBIC ACID] showed a pIC50 in data set [1] of 5.27.
As for `O=C(/C=C/c1ccccc1)c1ccccc1` [CHALCONE], the logP in data set [2] worked out at 3.2.
